Results from ChEMBL document CHEMBL5335784, “Discovery of a novel 1,3,4-oxadiazol-2-one-based NLRP3 inhibitor as a pharmacological agent to mitigate cardiac and metabolic complications in an experimental model of diet-induced metaflammation” (Eur J Med Chem, 2023).
Active and inactive are the calls of the source. No cut-off for these calls is given here.

Experiments:
Rattus norvegicus [1] = experiment: Inhibition of ischemia/reperfusion-induced inflammation in ischemia/reperfusion-induced myocardial injury and high fat diet fed obese Wistar rat model assessed as decrease in cardiac TNF-alpha level at 20 mg/kg/day, ip administered for 4 weeks followed by excised heart exposed to global ischemia for 30 mins and reperfusion for 120 mins by ELISA; type: functional, organism-based
How it was run: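 Male Wistar rats on standard or 60% kcal fat diet for 12 weeks; last 28 days i.p. 20 mg/kg/day in saline with 2% DMSO and 5% Cremophor-EL, or vehicle. Hearts perfused by Langendorff with KH buffer at 12 ml/min, 37°C, then 40 min stabilization, 30 min global no-flow ischemia and 120 min reperfusion. Cytokines measured in LV tissue; n=6–7 per group.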

Rattus norvegicus [2] = experiment: Cardioprotective activity against myocardial ischemia/reperfusion injury-induced contractile impairment and standard diet fed Wistar rat model assessed as developed LVP recovery at 20 mg/kg/day, ip administered for 4 weeks followed by excised heart exposed to global ischemia for 30 mins and reperfusion for 120 mins and measured at the end of reperfusion (reference value: 43 +/-7 mmHg); type: functional
Rattus norvegicus [3] = experiment: Antiinflammatory activity against high fat diet fed-induced metaflammation Wistar rat model assessed as reduction in HFD-induced anthropometric alterations by measuring reduction in epididymal fat deposition at 20 mg/kg/day, ip administered for 4 weeks; type: functional, organism-based
How it was run: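 Male Wistar rats on high-fat diet (60% kcal fat) or standard diet for 12 weeks; 20 mg/kg/day i.p. or vehicle (saline, 2% DMSO, 5% Cremophor-EL) over the last 28 days. Body weight recorded weekly. After sacrifice, abdominal, epididymal, retroperitoneal and perirenal fat, liver and heart excised and weighed. Cardiac somatic index = heart weight/body weight ×100. n=6–7 per group.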

[4] = Stability of the compound in saline solution containing 2% DMSO and 5% Cremophor-EL measured at 4 degC for more than 7 days by RP-HPLC analysis; type: physicochemical; settings: buffer, 168 h; time 7 day
How it was run: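 A 2 mg/mL solution in saline with 2% DMSO and 5% Cremophor-EL was kept at 4 °C or 25 °C for 7 days and analysed daily by RP-HPLC at 226/254 nm.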

Stability [4]: Stable
Structure (SMILES): CCOC(=O)Cn1nc(Cc2ccccc2Cl)oc1=O
inhibition (Rattus norvegicus [1]): Active
Activity (Rattus norvegicus [2]): 80 mmHg
Activity (Rattus norvegicus [3]): Active
